This is an account of results in ChEMBL document CHEMBL1132805, “Parallel synthesis of isatin-based serine protease inhibitors” (Bioorg Med Chem Lett, 2000).

The structures appear in SMILES notation. Calls of active or inactive are those of the source. No cut-off for these calls is given here.

Assay [1] deals with T1, Neutrophil elastase (Homo sapiens) (UniProt P08246).
T1 sequence (whole entry): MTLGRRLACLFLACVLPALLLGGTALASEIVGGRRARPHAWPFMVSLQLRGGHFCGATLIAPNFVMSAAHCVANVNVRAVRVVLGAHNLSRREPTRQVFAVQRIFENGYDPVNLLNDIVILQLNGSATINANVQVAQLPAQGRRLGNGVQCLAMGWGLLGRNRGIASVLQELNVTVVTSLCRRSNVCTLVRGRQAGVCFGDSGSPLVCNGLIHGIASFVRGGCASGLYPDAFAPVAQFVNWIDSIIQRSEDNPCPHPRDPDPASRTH
Put plainly: Evaluated for percent inhibition of human leucocyte elastase at 20 ug/mL; NA means not active. The method in brief: (§1)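 Human leukocyte elastase at 40 nM in reaction, with substrate Suc-Ala-Pro-Ala-AMC. A commercial elastase inhibitor serves as control. 50 mM Tris-HCl pH 7.2 with 15% glycerol, 60 min at 37 °C. Fluorescence read at 370/460 nm. Compounds are added from 10 mg/mL DMSO stock. Quenching is assessed on free AMC in the assay buffer.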

For assay [2], the target named is Plasminogen (Homo sapiens) (UniProt P00747). In words: Evaluated for percent inhibition of human plasmin at 20 ug/mL; NA means not active. A digest of the protocol:
(§2)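 Plasmin from human plasma, 165 pM in reaction, with fluorogenic H-Ala-Phe-Lys-AMC. α2-Antiplasmin serves as the control inhibitor. Run in 50 mM Tris-HCl pH 7.2, 15% glycerol, 60 min at 37 °C. Read-out is AMC fluorescence at ex/em 370/460 nm. Compounds come from 10 mg/mL DMSO stock. Quenching is checked with free AMC in the same buffer.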

Assay [3] concerns the target T2, Chymotrypsin-C (Homo sapiens) (UniProt Q99895).
T2 sequence (whole entry): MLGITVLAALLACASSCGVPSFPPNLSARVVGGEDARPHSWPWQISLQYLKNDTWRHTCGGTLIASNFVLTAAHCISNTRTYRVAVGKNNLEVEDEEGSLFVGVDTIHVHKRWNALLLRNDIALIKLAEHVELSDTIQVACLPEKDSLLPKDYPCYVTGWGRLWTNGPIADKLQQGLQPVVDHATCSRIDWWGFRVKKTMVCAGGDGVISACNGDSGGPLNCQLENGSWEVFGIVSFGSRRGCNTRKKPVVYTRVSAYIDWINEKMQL
Put plainly: Inhibition of human Serine protease chymotrypsin at 20 ug/mL. The method in brief: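 Fluorogenic substrate Suc-Ala-Ala-Pro-Phe-AMC. Chymostatin serves as the control inhibitor. Reaction in 50 mM Tris-HCl pH 7.2 with 15% glycerol, incubated 60 min at 37 °C. AMC fluorescence is read at ex/em 370/460 nm. Compounds are from DMSO stock, 10 mg/mL. Compound quenching is checked against free AMC in the same buffer.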

For assay [4], the target named is T1, Neutrophil elastase (Homo sapiens). In words: Inhibition of human leucocyte elastase at 20 ug/mL. A digest of the protocol:
as §1

The target in assay [5] is Plasminogen (Homo sapiens) (UniProt P00747). Put plainly: Inhibition of human plasmin at 20 ug/mL. The method in brief: as §2
Plasminogen (Homo sapiens), sequence (P00747 97-580 limits assumed): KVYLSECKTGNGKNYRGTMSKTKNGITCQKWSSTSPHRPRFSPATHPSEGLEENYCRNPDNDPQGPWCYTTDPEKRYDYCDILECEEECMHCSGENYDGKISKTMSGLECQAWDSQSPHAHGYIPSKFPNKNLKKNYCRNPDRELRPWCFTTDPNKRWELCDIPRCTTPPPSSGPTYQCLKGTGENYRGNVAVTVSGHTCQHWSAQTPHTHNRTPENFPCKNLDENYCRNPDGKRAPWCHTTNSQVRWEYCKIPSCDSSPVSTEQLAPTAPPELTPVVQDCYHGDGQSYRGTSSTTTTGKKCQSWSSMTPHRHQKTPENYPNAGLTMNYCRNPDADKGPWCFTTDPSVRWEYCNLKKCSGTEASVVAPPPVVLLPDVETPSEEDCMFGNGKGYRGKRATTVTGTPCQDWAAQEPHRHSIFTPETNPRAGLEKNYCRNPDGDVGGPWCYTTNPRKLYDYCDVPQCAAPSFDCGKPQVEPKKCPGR
Plasminogen (Homo sapiens), sequence (P00747 581-810 limits assumed): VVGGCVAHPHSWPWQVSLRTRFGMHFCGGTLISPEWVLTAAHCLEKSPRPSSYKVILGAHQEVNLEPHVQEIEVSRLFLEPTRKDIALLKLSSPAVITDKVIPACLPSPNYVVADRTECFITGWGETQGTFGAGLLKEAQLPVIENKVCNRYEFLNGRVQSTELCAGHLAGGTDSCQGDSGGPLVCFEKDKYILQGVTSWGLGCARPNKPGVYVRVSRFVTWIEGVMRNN

On to `CC(C)C[C@H](NC(=O)[C@@H](NC(=O)N[C@@H](Cc1ccccc1)C(=O)O)C1CCNC(=N)N1)C(=O)N[C@H](C=O)Cc1ccccc1` (stereo partly drawn), for which the inhibition result in assay [1] and in assay [2] was “inactive” each time. In assay [3], the inhibition – broadly, how much of the control response was suppressed – is 95%.

Take `O=C(CN1C(=O)C(=O)c2ccccc21)c1ccc(Cl)cc1`: the inhibition in assay [4] was found to be 56%; in assay [5] it was 87%; in assay [3], 89%.

Turning to `CC(C)(C)C(=O)CN1C(=O)C(=O)c2ccccc21`, the inhibition is 51% in assay [4], 55% in assay [5] and 85% in assay [3].

With `NC(=O)CN1C(=O)C(=O)c2ccccc21`, the figures for the inhibition in assay [4], in assay [5] and in assay [3] were 3%, 29% and 5%, respectively.

On to `O=C1C(=O)N(CC(=O)N2CCN(C(=O)Nc3cccc4ccccc34)CC2)c2ccc(Cl)cc21`, for which the inhibition came to 74% in assay [4], 80% in assay [5] and 82% in assay [3].

With `Cc1ccc(C(=O)CN2C(=O)C(=O)c3ccccc32)cc1`, the inhibition came out at 45% in assay [4], 84% in assay [5] and 94% in assay [3].

On to `CCCCOC(=O)Nc1cccc(NC(=O)NC(=O)N2CCN(C(=O)CN3C(=O)C(=O)c4cc([N+](=O)[O-])ccc43)CC2)c1`, for which the inhibition in assay [4] is 94%; in assay [5] it was 82%; in assay [3] it was 87%.

As to `O=C(CN1C(=O)C(=O)c2cc(OC(F)(F)F)ccc21)c1ccc2ccccc2c1`, the inhibition in assay [4] was found to be 64%; in assay [5], 86%; in assay [3] it was 97%.

`N#Cc1cccc(NC(=O)N2CCN(C(=O)CN3C(=O)C(=O)c4cc(OC(F)(F)F)ccc43)CC2)c1`: the results for the inhibition in assay [4], in assay [5] and in assay [3] were 26%, 57% and 77%, respectively.

As to `O=C(CN1C(=O)C(=O)c2ccccc21)c1ccc(F)cc1`, the inhibition in assay [4] came out at 90%; in assay [5] it was 89%; in assay [3], 83%.

In the case of `O=C1C(=O)N(CC(=O)N2CCN(C(=O)Nc3cccc4ccccc34)CC2)c2ccc(OC(F)(F)F)cc21`, the inhibition is 79% in assay [4], 77% in assay [5] and 79% in assay [3].
